Test results taken from ChEMBL document CHEMBL4321805, “A Conformational Restriction Strategy for the Identification of a Highly Selective Pyrimido-pyrrolo-oxazine mTOR Inhibitor” (J Med Chem, 2019).

Experiments:
[1] = target: T1, Cytochrome P450 1A1 (Homo sapiens, UniProt P04798); assay: Drug level treated with 5-((R)-4-((R)-3-Methylmorpholino)-5a,6,8,9-tetrahydro-5H-pyrimido[5',4':4,5]pyrrolo[2,1-c][1,4]oxazin-2-yl)pyrimidin-2-amine assessed as recombinant human CYP1A1-mediated compound formation incubated for 60 mins by LC/MS analysis; type: ADME; conditions: recombinant enzyme, 1 h
T1 sequence (P04798 whole entry): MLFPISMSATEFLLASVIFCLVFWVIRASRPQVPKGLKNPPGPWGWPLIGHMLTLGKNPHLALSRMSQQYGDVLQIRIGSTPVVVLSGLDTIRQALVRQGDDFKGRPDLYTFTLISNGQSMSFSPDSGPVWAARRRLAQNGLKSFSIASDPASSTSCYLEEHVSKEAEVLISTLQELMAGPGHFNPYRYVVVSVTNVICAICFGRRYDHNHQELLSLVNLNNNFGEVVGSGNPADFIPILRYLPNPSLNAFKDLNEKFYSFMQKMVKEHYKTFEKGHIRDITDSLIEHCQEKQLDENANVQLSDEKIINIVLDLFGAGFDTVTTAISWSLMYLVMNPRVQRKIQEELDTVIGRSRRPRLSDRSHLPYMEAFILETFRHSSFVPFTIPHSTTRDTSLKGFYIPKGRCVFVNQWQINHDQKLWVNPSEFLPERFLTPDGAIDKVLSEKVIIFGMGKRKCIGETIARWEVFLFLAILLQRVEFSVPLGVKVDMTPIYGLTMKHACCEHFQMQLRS
Procedure, shortened: (§1)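 Human recombinant CYP1A1 or CYP1A2 Supersomes (25 pmol/mL) incubated with compound at 1 μM (0.25% DMSO) plus NADP+-regenerating cofactors at 37 °C for 60 min. Reaction stopped with ACN containing internal standard. Parent and metabolites expressed as percentage of total peak areas.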

[2] = target: T2, Cytochrome P450 1A2 (Homo sapiens, UniProt P05177); assay: Drug level treated with 5-((R)-4-((R)-3-Methylmorpholino)-5a,6,8,9-tetrahydro-5H-pyrimido[5',4':4,5]pyrrolo[2,1-c][1,4]oxazin-2-yl)pyrimidin-2-amine assessed as recombinant human CYP1A2-mediated compound formation incubated for 60 mins by LC/MS analysis; type: ADME; conditions: recombinant enzyme, 1 h; procedure, shortened: as §1
T2 sequence (P05177 whole entry): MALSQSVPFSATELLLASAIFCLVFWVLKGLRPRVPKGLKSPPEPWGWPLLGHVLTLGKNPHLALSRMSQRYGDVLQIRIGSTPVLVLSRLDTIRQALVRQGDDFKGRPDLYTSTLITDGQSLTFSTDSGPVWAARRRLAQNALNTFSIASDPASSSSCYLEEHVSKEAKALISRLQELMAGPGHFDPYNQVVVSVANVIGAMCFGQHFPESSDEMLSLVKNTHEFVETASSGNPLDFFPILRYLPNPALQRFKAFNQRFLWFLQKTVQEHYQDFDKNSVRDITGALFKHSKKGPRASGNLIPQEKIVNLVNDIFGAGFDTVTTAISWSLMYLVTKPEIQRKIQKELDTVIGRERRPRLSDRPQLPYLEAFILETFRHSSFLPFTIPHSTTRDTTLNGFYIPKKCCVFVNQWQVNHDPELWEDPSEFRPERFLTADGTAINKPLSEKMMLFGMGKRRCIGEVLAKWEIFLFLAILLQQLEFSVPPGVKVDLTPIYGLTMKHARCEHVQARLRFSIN

[3] = target: mTORC1 (Homo sapiens, UniProt P42345); assay: Inhibition of mTORC1 in human A2058 cells assessed as reduction in ribosomal protein S6 phosphorylation at Ser235/236 residues incubated for 1 hr by Western blot analysis; type: cell-based
Procedure, shortened: (§2)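 In-cell Western assay. A2058 cells (2 × 10^4/well) grown 24 h at 37 °C, 5% CO2, then exposed 1 h to inhibitor or DMSO. Cells fixed in 4% PFA, blocked, and stained for the phospho-protein with α-tubulin as internal standard; infrared fluorescence read-out. Signals normalized to tubulin and to DMSO controls to derive IC50.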

[4] = target: Serine/threonine-protein kinase mTOR (Homo sapiens, UniProt P42345); assay: Inhibition of alexa fluor 647-labeled kinase tracer 314 binding to recombinant human N-terminal GST-fused mTOR (1360 to 2549 residues) expressed in baculovirus expression system by TR-FRET assay
Procedure, shortened: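 LanthaScreen TR-FRET tracer displacement. GST-fused truncated mTOR (aa 1360–2549) detected with Eu-anti-GST antibody (2 nM). […] Buffer: 50 mM HEPES, 5 mM MgCl2, 1 mM EGTA, 0.01% Pluronic F-127. Ki derived from displacement.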

[5] = target: PI3-kinase p110-alpha/p85-alpha (Homo sapiens, UniProt P42336); assay: Inhibition of alexa fluor 647-labeled kinase tracer 314 binding to recombinant human full-length N-terminal His6-tagged p110alpha/p85alpha expressed in baculovirus expression system by TR-FRET assay
[6] = species: Homo sapiens; assay: Selectivity ratio of Ki for inhibition of alexa fluor 647-labeled kinase tracer 314 binding to recombinant human full-length N-terminal His6-tagged p110alpha/p85alpha expressed in baculovirus expression system to Ki for inhibition of alexa fluor 647-labeled kinase tracer 314 binding to recombinant human N-terminal GST-fused mTOR (1360 to 2549 residues) expressed in baculovirus expression system
Procedure, shortened: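 Ratio of Ki values from the TR-FRET tracer 314 displacement assays. p110α: His6-tagged enzyme, biotin anti-His antibody and Eu-streptavidin (2 nM each), tracer at 20 nM, buffer 50 mM HEPES pH 7.5, 10 mM MgCl2, 1 mM EGTA, 0.01% Brij-35. mTOR: GST-mTOR 1360–2549, Eu-anti-GST, tracer 10 nM, HEPES/5 mM MgCl2/EGTA/Pluronic buffer.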

[7] = target: mTORC2 (Homo sapiens, UniProt P42345); assay: Inhibition of mTORC2 in human A2058 cells assessed as reduction in PKB phosphorylation at S473 residues incubated for 1 hr by Western blot analysis; type: cell-based; procedure, shortened: as §2
[8] = species: Homo sapiens; assay: Selectivity ratio of Kd for binding affinity to human wild-type partial length PI3Kalpha (R108 to N1068 residues) expressed in mammalian expression system to Kd for binding affinity to wild-type human partial length mTOR (L1382 to W2549 residues) expressed in mammalian expression system
Procedure, shortened: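 Ratio of Kd values from the DNA-tagged kinase competition binding assay (qPCR read-out, 11-point 3-fold dilution from 30 μM, Hill fit with slope −1, duplicates): PI3Kα Kd divided by mTOR Kd.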

Chain of PI3-kinase p110-alpha/p85-alpha (P27986 whole entry, the tested form may be a part): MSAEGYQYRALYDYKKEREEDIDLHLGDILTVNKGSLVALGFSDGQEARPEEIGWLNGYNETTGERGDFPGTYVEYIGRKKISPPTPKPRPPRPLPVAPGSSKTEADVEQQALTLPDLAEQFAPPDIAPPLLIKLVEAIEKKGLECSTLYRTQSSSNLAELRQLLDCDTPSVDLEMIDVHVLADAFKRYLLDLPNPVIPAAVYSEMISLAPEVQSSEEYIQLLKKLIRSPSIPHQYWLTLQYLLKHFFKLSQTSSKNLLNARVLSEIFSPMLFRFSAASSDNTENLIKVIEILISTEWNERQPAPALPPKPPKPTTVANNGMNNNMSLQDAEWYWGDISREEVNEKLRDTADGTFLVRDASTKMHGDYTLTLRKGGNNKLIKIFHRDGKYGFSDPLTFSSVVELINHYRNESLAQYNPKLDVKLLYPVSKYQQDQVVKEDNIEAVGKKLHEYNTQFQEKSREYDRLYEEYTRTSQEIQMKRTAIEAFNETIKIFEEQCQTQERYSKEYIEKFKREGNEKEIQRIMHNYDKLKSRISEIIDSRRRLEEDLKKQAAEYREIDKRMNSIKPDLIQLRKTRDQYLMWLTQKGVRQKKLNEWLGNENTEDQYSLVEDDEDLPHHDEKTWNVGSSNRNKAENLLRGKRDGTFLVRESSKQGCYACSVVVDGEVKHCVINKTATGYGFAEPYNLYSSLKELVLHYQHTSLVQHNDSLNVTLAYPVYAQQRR
Chain of PI3-kinase p110-alpha/p85-alpha (P42336 whole entry, the tested form may be a part): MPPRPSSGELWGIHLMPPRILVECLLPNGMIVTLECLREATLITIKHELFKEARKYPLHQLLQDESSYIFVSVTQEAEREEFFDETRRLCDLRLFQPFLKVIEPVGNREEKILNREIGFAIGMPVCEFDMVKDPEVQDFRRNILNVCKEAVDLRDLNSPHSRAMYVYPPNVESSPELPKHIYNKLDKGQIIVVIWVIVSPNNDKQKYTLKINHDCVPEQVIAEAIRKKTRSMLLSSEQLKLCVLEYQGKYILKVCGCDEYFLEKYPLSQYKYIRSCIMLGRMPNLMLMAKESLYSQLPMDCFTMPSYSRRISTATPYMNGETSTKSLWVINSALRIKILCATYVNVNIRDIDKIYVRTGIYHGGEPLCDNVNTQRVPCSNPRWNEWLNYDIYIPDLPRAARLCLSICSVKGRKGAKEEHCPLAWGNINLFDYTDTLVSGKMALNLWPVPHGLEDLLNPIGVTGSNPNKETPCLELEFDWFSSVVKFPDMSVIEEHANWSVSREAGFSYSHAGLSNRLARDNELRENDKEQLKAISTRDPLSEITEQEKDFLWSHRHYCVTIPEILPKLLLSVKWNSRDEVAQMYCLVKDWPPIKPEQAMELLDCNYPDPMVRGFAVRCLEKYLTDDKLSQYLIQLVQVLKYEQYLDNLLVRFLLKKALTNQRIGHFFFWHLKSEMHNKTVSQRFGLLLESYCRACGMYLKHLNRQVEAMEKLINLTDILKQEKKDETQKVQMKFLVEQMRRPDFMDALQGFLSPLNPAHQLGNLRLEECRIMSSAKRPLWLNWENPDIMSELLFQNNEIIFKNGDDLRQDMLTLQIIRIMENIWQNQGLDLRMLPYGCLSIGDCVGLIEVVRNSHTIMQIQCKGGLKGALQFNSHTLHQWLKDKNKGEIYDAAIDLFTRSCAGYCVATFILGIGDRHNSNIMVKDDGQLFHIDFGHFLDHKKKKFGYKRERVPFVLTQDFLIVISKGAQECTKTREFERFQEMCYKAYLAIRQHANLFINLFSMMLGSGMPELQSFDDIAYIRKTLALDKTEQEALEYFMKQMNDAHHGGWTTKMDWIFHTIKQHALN

SMILES	Drug metabolism [1]	Drug metabolism [2]	IC50 [3] [nM]	Ki [4] [nM]	Ki [5] [nM]	Ratio Ki [6]	IC50 [7] [nM]	Selectivity ratio [8]
CC(C=O)N(CCO)c1nc(-c2cnc(N)nc2)nc2c1C[C@@H]1COCCN21 (stereo not given in full)	Metabolite_Detected	Metabolite_Detected						
Nc1ccc(-c2nc(N3CC4CCC(C3)O4)c3c(n2)N2CCOC[C@H]2C3)cn1			160	27	1410	53	207	
Nc1cc(C(F)(F)F)c(-c2nc(N3CCCCC3)c3c(n2)N2CCOC[C@@H]2C3)cn1			43300		2830		21900	
C[C@H]1COCCN1c1nc(-c2ccc(N)nc2)nc2c1C[C@@H]1COCCN21			149	9.1	386	43	194	
Nc1ccc(-c2nc(N3CCOCC3)nc3c2C[C@@H]2COCCN32)cn1			1860	1280	541	0.4	1560	
Nc1ccc(-c2nc(N3CC4CCC(C3)O4)c3c(n2)N2CCOC[C@@H]2C3)cn1			245	96	1220	13	403	
Cc1cc(N)ncc1-c1nc2c(c(N3CCOC[C@H]3C)n1)C[C@@H]1COCCN21			826	85	2760	33	1540	
CC1(C)COCCN1c1nc(-c2ccc(N)nc2)nc2c1C[C@@H]1COCCN21			136	24	376	16	409	
COc1cc(N)ncc1-c1nc2c(c(N3CCOC[C@H]3C)n1)C[C@@H]1COCCN21			2520	208	16000	77	3760	
Nc1ccc(-c2nc(N3CCOCC3)nc3c2C[C@H]2COCCN32)cn1			1790	812	867	1.1	1870	
Nc1ccc(-c2nc(N3C4CCC3COC4)c3c(n2)N2CCOC[C@@H]2C3)cn1			354	60	3230	54	389	
Nc1cc(C(F)(F)F)c(-c2nc(N3CCCCC3)c3c(n2)N2CCOC[C@H]2C3)cn1			2650		138		2080	
Nc1ccc(-c2nc(N3CCOCC3)c3c(n2)N2CCOC[C@H]2C3)cn1			96	24	432	18 to 18.3	116 to 118	
COC(OC)c1nc(N)ncc1-c1nc2c(c(N3CCOC[C@H]3C)n1)C[C@@H]1COCCN21			377	34	66	2	534	
CC1(C)COCCN1c1nc(-c2ccc(N)nc2)nc2c1C[C@H]1COCCN21			991	121	7190	59	1330	
Nc1cc(C(F)(F)F)c(-c2nc(N3CCOCC3)c3c(n2)N2CCCC[C@@H]2C3)cn1			1240		48		321	
Nc1cc(C(F)(F)F)c(-c2nc(N3CCOCC3)c3c(n2)N2CCOC[C@H]2C3)cn1			524		56		355	
COC(OC)c1cc(N)ncc1-c1nc2c(c(N3CCOC[C@H]3C)n1)C[C@@H]1COCCN21			2420	300	1120	3.7	6520	
Nc1cc(C(F)(F)F)c(-c2nc(N3CCOCC3)c3c(n2)N2CCCC[C@H]2C3)cn1			938		22		407	
Cc1cc(-c2nc3c(c(N4CCOC[C@H]4C)n2)C[C@@H]2COCCN32)cnc1N			289	56	9630	172	488	
Nc1cc(C(F)(F)F)c(-c2nc(N3CCOCC3)c3c(n2)N2CCOC[C@@H]2C3)cn1			751		21		353	
C[C@@H]1COCCN1c1nc(-c2ccc(N)nc2)nc2c1C[C@H]1COCCN21			230	31	923	30	363	
Nc1ccc(-c2nc(N3CCOCC3)c3c(n2)N2CCOC[C@@H]2C3)cn1			164	69	76	1.1	194	
Nc1cc(C(F)F)c(-c2nc(N3C4CCC3COC4)nc(N3C4CCC3COC4)n2)cn1			85.2			389	190	> 3700
CC(C=O)N(CCO)c1nc(-c2cnc(N)nc2)nc2c1C[C@@H]1COC=CN21 (stereo not given in full)	Metabolite_Detected							
C[C@H]1COCCN1c1nc(-c2ccc(N)nc2)nc2c1C[C@H]1COCCN21			432	104	98	0.9	416	
Nc1ccc(-c2nc(N3C4CCC3COC4)c3c(n2)N2CCOC[C@H]2C3)cn1			132	31	1110	36	152	
